Laboratory results taken from ChEMBL document CHEMBL4308887, “Synthesis and biological evaluation of clovamide analogues with catechol functionality as potent Parkinson's disease agents in vitro and in vivo” (Bioorg Med Chem Lett, 2019).

Columns and labels:
SH-SY5Y [1] = assay: Neuroprotection against H2O2-induced cell death in human SH-SY5Y cells at 100 uM preincubated for 6 hrs followed by H2O2 addition and measured after 24 hrs by MTT assay relative to control; type: functional
Outline: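 Human SH-SY5Y neuroblastoma cells pretreated with compound at 100 μM for 6 h, then exposed to 600 μM H₂O₂ for 24 h; viability read by MTT and expressed as protection rate relative to untreated control. DMSO below 0.1% in all groups. Primary single-concentration screen; three independent experiments.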

SH-SY5Y [2] = assay: Neuroprotection against H2O2-induced cell death in human SH-SY5Y cells preincubated for 6 hrs followed by H2O2 addition and measured after 24 hrs by MTT assay; type: functional, cell-based
Outline: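 Primary screen at 100 μM, then dose-response. SH-SY5Y cells pretreated, then exposed to 600 μM H₂O₂ (the level chosen from a 100–1000 μM, 24 h viability titration). EC₅₀ is the concentration giving 50% of maximal effect. N-acetyl-L-cysteine served as positive control. DMSO below 0.1%. Mean ± S.E.M. of three experiments.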

Compound	Activity (SH-SY5Y [1]) [%]	EC50 (SH-SY5Y [2]) [µM]
COC(=O)[C@H](Cc1ccccc1)NC(=O)/C=C/c1ccc(O)cc1	<50	–
COC(=O)[C@H](Cc1ccc(O)cc1)NC(=O)/C=C/c1ccc(O)c(O)c1	>50	11.3
COC(=O)[C@H](Cc1ccc(O)cc1)NC(=O)/C=C/c1ccc(O)cc1	<50	–
COC(=O)[C@H](Cc1ccccc1)NC(=O)/C=C/c1ccccc1	<50	–
COC(=O)[C@H](Cc1ccc(O)cc1)NC(=O)/C=C/c1ccccc1	<50	–
COC(=O)[C@H](Cc1ccc(O)c(O)c1)NC(=O)/C=C/c1ccc(O)cc1	>50	19.1
COC(=O)[C@H](Cc1ccc(O)c(O)c1)NC(=O)/C=C/c1ccc(O)c(OC)c1	>50	23.8
COC(=O)[C@H](Cc1ccccc1)NC(=O)/C=C/c1ccc(O)c(OC)c1	<50	–
COC(=O)[C@H](Cc1ccc(O)cc1)NC(=O)/C=C/c1cccc(O)c1	<50	–
COC(=O)[C@H](Cc1ccccc1)NC(=O)/C=C/c1cccc(O)c1	<50	–
COC(=O)[C@H](Cc1ccc(O)cc1)NC(=O)/C=C/c1cccc(OC)c1	<50	–
COC(=O)[C@H](Cc1ccc(O)c(O)c1)NC(=O)/C=C/c1cccc(O)c1	>50	17.5
CC(=O)N[C@@H](CS)C(=O)O [ACETYLCYSTEINE]	–	1680
O=C(O)/C=C/c1ccc(O)c(O)c1 [CAFFEIC ACID]	–	33.8
COC(=O)[C@H](Cc1ccc(O)c(O)c1)NC(=O)/C=C/c1ccc(O)c(O)c1 [N-CAFFEOYL-DOPA METHYL ESTER]	>50	15.6
COC(=O)[C@H](Cc1ccc(O)c(O)c1)NC(=O)/C=C/c1ccccc1 [N-CINNAMOYL-DOPA METHYL ESTER]	>50	14.3
